Tested on: MS2 coat protein
Experiment: apparent Kd, MS2 coat protein; higher = weaker binding; RNA-MaP array; FMN 200 µM where present
Procedure, shortened: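 On Illumina sequencing-chip clusters, designs were transcribed by stalled E. coli RNA polymerase and titrated with SNAP-549-labelled MS2 coat protein (0.7 or 1.5 nM, doubling to 3 µM), without and then with constant ligand, in 100 mM Tris-HCl pH 7.5, 80 mM KCl, 4 mM MgCl2, BSA, DTT, yeast tRNA and Tween-20. Apparent Kd is the median of filtered per-cluster curve fits to green signal normalised to red-channel RNA signal and control-cluster median Fmax.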

[1] = designed as: OFF switch for flavin mononucleotide, no ligand
[2] = ligand present: flavin mononucleotide, designed as: OFF switch for flavin mononucleotide
[3] = designed as: ON switch for flavin mononucleotide, no ligand
[4] = ligand present: flavin mononucleotide, designed as: ON switch for flavin mononucleotide

Sequence: CGCUUUAUAUAUUUGGCAAGAAUCAGAAGGCGUUACAUGAGGAUCACCCAUGUUUUGUAUAGUAACGAGGAUAUGAUAUGAGCG
- apparent Kd [1]: 14.6 nM
- apparent Kd [2]: 14.8 nM

Sequence: AUAAUUUUAUUUUUCUAUUUCAUCAGAAGGCAUUACAUGAGGAUCACCCAUGUUUUGGAUAGUAAUGAGGAUAUGAUAUGGUUA
- apparent Kd [1]: 10.2 nM
- apparent Kd [2]: 18.6 nM

Sequence: CUGCCGUAGGAGAAGGACGGCGGGUUAUUUUUGUACAUGAGGAUCACCCAUGUAGGAUAUCCUACGUCAGGCGGCCUACUACAG
- apparent Kd [1]: 13.7 nM
- apparent Kd [2]: 19.8 nM

Sequence: CGAUAACAUAGUUAUCCGUAACGGACAUGAGGAUCACCCAUGUAGGAUAUGUUACUCCACGAGUAACAGAAGGACAUGAGUCUU
- apparent Kd [1]: 19.3 nM
- apparent Kd [2]: 95.7 nM

Sequence: AUACAUACAAAGUUACAUGAGGAUCACCCAUGUUUAUUGGGAAGAAGGGUAACAUUAUUAGAUGUAUAGGAUAUUUCACAAUUG
- apparent Kd [3]: 537 nM
- apparent Kd [4]: 275 nM

Sequence: CUAUUGUGAGGAUAUCAGGUGUGCUAGCGUACUGGUACAUCUGAGAAGGCACAUGAGGAUCACCCAUGUUUCUU
- apparent Kd [1]: 19.3 nM
- apparent Kd [2]: 56.2 nM

Sequence: UUGAAUUGAAACAUGAGGAUCACCCAUGUGUCAUAGUUGACAUAGGAUAUGCUUAUACUUUUAAAGCAGAAGGAUGACGAUACU
- apparent Kd [3]: 19.8 nM
- apparent Kd [4]: 7.46 nM

Sequence: AUCAAUCAUGUAGGAUAUGCGUGGCGAAGCUAUGCAGAAGGACAUGAGGAUCACCCAUGUCUUUCUGUCUGCGUACGGACAGGA
- apparent Kd [1]: 19.4 nM
- apparent Kd [2]: 72.9 nM

Sequence: GCGCAAACGCCAAAAGGCGAAAUUACAUGAGGAUCACCCAUGUAGGAUAUCGAUUGCUUUGCAGUCGAGAAGGACAUGAUGCGC
- apparent Kd [1]: 19.2 nM
- apparent Kd [2]: 23.9 nM

Sequence: UUAAAUCAUGUAGGAUAUGCAUGGCGAAGCUACGCAGAAGGACAUGAGGAUCACCCAUGUUCUGGCGUCUGAGUACAGAUGCAA
- apparent Kd [1]: 20.3 nM
- apparent Kd [2]: 48.8 nM

Sequence: AAAGACAGACAUGAGGAUCACCCAUGUUACGAAGAUAAUGGGAGAAGGGCGAUUGCAAAGCAAUCGCAGGAUAUUCGUAUUGUC
- apparent Kd [3]: 21.1 nM
- apparent Kd [4]: 8.93 nM

Sequence: GUCAGCUCGUGAGGAUAUACAACACUGCUUCGGCAGUGUAUUAAUAUCACAUGAGGAUCACCCAUGUAGAAGGCACGAGCUGAU
- apparent Kd [1]: 5.07 nM
- apparent Kd [2]: 5.81 nM

Sequence: GGUCGUCAAGUCAGGAUAUCGUAUAGUAGAUAUAACGAGAAGGGACAUGAGGAUCACCCAUGUCGUCUCAUCAG
- apparent Kd [1]: 19 nM
- apparent Kd [2]: 29 nM

Sequence: UUGUUAUAUGUAGGAUAUGCAUAUUAUUAUUAUGCAGAAGGACAUGAGGAUCACCCAUGUAUAUUGUUGUUAUAUAUUAUAUAU
- apparent Kd [1]: 24 nM
- apparent Kd [2]: 28.4 nM

Sequence: GCCGCCCGAUCUGGCUUUUGGGCUAGAAGGGCAUAUGUGGUCCAGGACAUGAGGAUCACCCAUGUGCAGGAUAUAGCCCACCAC
- apparent Kd [1]: 13.7 nM
- apparent Kd [2]: 24.1 nM

Sequence: UUAAAUCAUGUAGGAUAUGCAUGGCGAAGCUACGCAGAAGGACAUGAGGAUCACCCAUGUGCUAGCGACUGAGUACAGUUGCAA
- apparent Kd [1]: 56.4 nM
- apparent Kd [2]: 325 nM

Sequence: UGUCUUUGCACAGGAUAUCAUACAUGAGGAUCACCCAUGUCUAUAAAACAAUGAGAAGGGUGCGUGAUGUGGGCUGCUAUAGCG
- apparent Kd [3]: 24.7 nM
- apparent Kd [4]: 8.3 nM

Sequence: GGGUACAUGGGAGGAUAUGGGAUGAUAACAUGAGGAUCACCCAUGUUAAAGAUGCCGAGAGGCAACUAGAAGGCCCAUGUACCG
- apparent Kd [3]: 440 nM
- apparent Kd [4]: 59.2 nM

Sequence: AAUAACAGAGGAUAUACUGUUUUAUGUGUUUAUUGUUUUAAACAUGAGGAUCACCCAUGUAGAAGGCUGAAUAA
- apparent Kd [1]: 27.4 nM
- apparent Kd [2]: 27.8 nM

Sequence: GAGCGAGGGACAGGAUAUGCGGCGAAACUCUCCGCAGAAGGGUCGACAUGAGGAUCACCCAUGUCCUUACGCUCCAAGUAGAGG
- apparent Kd [3]: 132 nM
- apparent Kd [4]: 397 nM

Sequence: UCUGCCGCCGUGAGGAUAUGCCCAAACAAACGCGGGCAGAAGGCACAUGAGGAUCACCCAUGUCCCGCGGUUUU
- apparent Kd [1]: 19.6 nM
- apparent Kd [2]: 36.3 nM

Sequence: GAAAUUCGGGCAGGAUAUGGGUGCCGUCAAGACAUGAGGAUCACCCAUGUCCCAUGCACGAGCGCUCAGAAGGGCUCAUUGCAG
- apparent Kd [3]: 20.8 nM
- apparent Kd [4]: 22 nM

Sequence: UUUUGGCAUGUAGGAUAUGGGUCCGAUUAGGAUUUAGAAGGACAUGAGGAUCACCCAUGUGCAUUUAAUUGGUCUUUAUUUUUU
- apparent Kd [1]: 64.1 nM
- apparent Kd [2]: 85.6 nM

Sequence: GUUAUAAAGGUAGGAUAUAGUAUUAUAAUUAAAUUAGAAGGAUCUCACAUGAGGAUCACCCAUGUAAGAGGAUCACCCAUGUAU
- apparent Kd [1]: 11.4 nM
- apparent Kd [2]: 8.66 nM

Sequence: GGUGGCGCCUAGAAGGCCGGCCAAGAAGGAGCCGGAGGAUAUAGGCCUACAUGAGGAUCACCCAUGUGGCUUAGUCAUAUGGUU
- apparent Kd [1]: 22.4 nM
- apparent Kd [2]: 120 nM

Sequence: AUGUUACAUGAGGAUCACCCAUGUGAGGAUAUGUGUACCCGUAAAAAAGUGUCGGGCCAUAGAAGGCAUUUGGA
- apparent Kd [1]: 48.4 nM
- apparent Kd [2]: 49.9 nM

Sequence: GUAGCAUACCGAGGAUAUUCAUAUUACAUGAGGAUCACCCAUGUUAUAGGUCGAUUACGACCUUGGGAGAAGGCGGAAUGCUAC
- apparent Kd [3]: 30.9 nM
- apparent Kd [4]: 13.2 nM

Sequence: CAAAAGCUAGGAUAUGCCAAUUGUUCCUUAAGUCAAAAUAAACAUGAGGAUCACCCAUGUAGAAGGAGCCCAAC
- apparent Kd [1]: 35.9 nM
- apparent Kd [2]: 19.8 nM

Sequence: GCGUGACAUGAGGAUCACCCAUGUGAGGAUAUCUGGAUAAUUUUUAUUUUAGAUAUCCAGAGAAGGCACAUGCU
- apparent Kd [1]: 63.8 nM
- apparent Kd [2]: 156 nM

Sequence: CCGUUGGGCUAGAAGGCUCCGGGAGGGCCGCGGAGAGGAUAUAGCACAUGAGGAUCACCCAUGUGGUAUGACCUUAUGUAAUCA
- apparent Kd [1]: 37.4 nM
- apparent Kd [2]: 82.7 nM

Sequence: GGAAAUCAUGUAGGAUAUGCAUGGCGAAGCUACGCAGAAGGACAUGAGGAUCACCCAUGUUAUAGCGUCCGAGUAAGGAUGCAA
- apparent Kd [1]: 42.1 nM
- apparent Kd [2]: 123 nM

Sequence: GGUGAGAGCAAGGAUAUGCAGAAGUGAGAAAGUGCAGAAGGUGCUACAUGAGGAUCACCCAUGUUGGAUGUGUU
- apparent Kd [1]: 37.1 nM
- apparent Kd [2]: 49.1 nM

Sequence: AGGUAGUCAGGAUAUUAGUGGUAGAGGGAUAACUUUAUUGUUGAGAAGGGACAUGAGGAUCACCCAUGUUUUGU
- apparent Kd [1]: 26.3 nM
- apparent Kd [2]: 32.5 nM

Sequence: GGCUACGUUUCGUAGCAGUGUCAUCGAGAAGGCCCUGACAUGAGGAUCACCCAUGUUGUUACAUGGGAGGAUAUCGAUGAUACG
- apparent Kd [3]: 12.1 nM
- apparent Kd [4]: 4.96 nM

Sequence: GGUCUUCAAGUCAGGAUAUCGUCUGGUCGGUCUGGCGAGAAGGGACAUGAGGAUCACCCAUGUCGUCUCAUCAG
- apparent Kd [1]: 25.5 nM
- apparent Kd [2]: 40.2 nM

Sequence: CGCUCAUUAUAUAAGGAAAGAAUCAGAAGGCGUUACAUGAGGAUCACCCAUGUUUUGUAUAGUAACGAGGAUAUGAUAUGAGCG
- apparent Kd [1]: 18.6 nM
- apparent Kd [2]: 16 nM

Sequence: UGAGCAUGAGGAUAUACUUGGCGUGCGUGAGCACGAGGUUUACAUGAGGAUCACCCAUGUAGAAGGCAUGUUCU
- apparent Kd [1]: 18.2 nM
- apparent Kd [2]: 51.6 nM

Sequence: CUGUUCUGUGUAGGAUAUGCAUAUUCCCAUUAUGCAGAAGGACAUGAGGAUCACCCAUGUAUGUUAUUAUCAUGUGUUACAUGC
- apparent Kd [1]: 37.6 nM
- apparent Kd [2]: 146 nM

Sequence: CCGGAAUCCUAGGAUAUGCUAGACGAAAGUCUAGCAGAAGGAGGAACAUGAGGAUCACCCAUGUGUCCUACCGG
- apparent Kd [1]: 18.6 nM
- apparent Kd [2]: 25 nM

Sequence: UGUGCCUCGAGAGGAUAUAUACAUGAGGAUCACCCAUGUAACGAGGUGGAAACACCUCGAAAUGUAUAGAAGGCUCGAGGCACA
- apparent Kd [1]: 27.7 nM
- apparent Kd [2]: 49.6 nM

Sequence: UGUGUGUGGGCAGGAUAUGCAUGAAGAUGUAUGAUGUAGUGUGAUGUAACAUGAGGAUCACCCAUGUAGAAGGGCCGGUGUGUG
- apparent Kd [1]: 116 nM
- apparent Kd [2]: 139 nM

Sequence: CCCGACCUGAAGUCGAUACGGAGGAGAAGGCGCCUCCUGGGUCCACAUGAGGAUCACCCAUGUGGCGAGGAUAUCCUCAGUUUU
- apparent Kd [1]: 11.8 nM
- apparent Kd [2]: 73.7 nM

Sequence: AGGGUAUGAACAUGAGGAUCACCCAUGUACUAGGAAACAAAUGAGGAUAUCGAUAGCAAAGCUAUCGAGAAGGCAUGGGACCCU
- apparent Kd [3]: 224 nM
- apparent Kd [4]: 51.8 nM

Sequence: CUUUUGUGAGGAUAUCAGUAGUAAAUAAAUAAAAUUACUACUGAGAAGGCACAUGAGGAUCACCCAUGUUCCUU
- apparent Kd [1]: 14.7 nM
- apparent Kd [2]: 28.4 nM

Sequence: CCGGACAUUCGGACAUGAGGAUCACCCAUGUAGGCGGAUUCACAGGAUAUAAGUUCGUCCGAGACUUAGAAGGGUGGCUUCCGA
- apparent Kd [3]: 119 nM
- apparent Kd [4]: 54.6 nM

Sequence: AAUGGCAUAGAGAAGGCGCCGCAGCUCUUCCUCCCAUCCCAACGACAUGAGGAUCACCCAUGUAGCGAGGAUAUCUAUACCGUU
- apparent Kd [1]: 6.91 nM
- apparent Kd [2]: 14.1 nM

Sequence: UGGUUCAUGGGAGGAUAUCCUCAAGAACAUGAGGAUCACCCAUGUAAUUAUAAGCCGAAAGGCAUGGAGAAGGCCCAUGAACCU
- apparent Kd [3]: 67.5 nM
- apparent Kd [4]: 16.9 nM

Sequence: AUUUCAGUCAGAGGAUAUUGUUUAUCUCUAUUGCAAGAAGGCUGAUCUUACUACCCACUUAUGAAACAUGAGGAUCACCCAUGU
- apparent Kd [3]: 20.8 nM
- apparent Kd [4]: 16.8 nM
